Experimental data taken from ChEMBL document CHEMBL1156461, “Selective chemical probe inhibitor of Stat3, identified through structure-based virtual screening, induces antitumor activity” (Proc Natl Acad Sci U S A, 2007).
Active and inactive are the calls of the source. The rule behind the calls is not given here.

Assays:
MDA-MB-468 [1] = experiment: Growth inhibition of human […] at 100 uM after 4 days by trypan blue exclusion assay; assay type: functional, cell-based
MDA-MB-231 [2] = experiment: Reduction of apoptosis in Stat3 transfected human MDA-MB-231 cells at 100 uM after 24 hrs; assay type: functional, cell-based
MDA-MB-435 [3] = experiment: Induction of apoptosis in human MDA-MB-435 cells expressing active Stat3 at 30 to 100 uM after 48 hrs; assay type: functional, cell-based
In short: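 Proliferating cells were exposed to compound or 0.05% DMSO for 48 h, then detached. Percent apoptosis was quantified by annexin V binding and flow cytometry.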

MDA-MB-435 [4] = experiment: Cytotoxicity against human MDA-MB-435 cells expressing constitutively active Stat3 at >300 uM
MDA-MB-231 [5] = experiment: Reduction of Bcl-xL gene expression in human MDA-MB-231 cells at 100 uM after 48 hrs; assay type: functional, cell-based
MDA-MB-231 [6] = experiment: Induction of apoptosis in mock pcDNA3 transfected human MDA-MB-231 cells at 100 uM after 24 hrs; assay type: functional
In short: (§1)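 Cells were transfected with Stat3C or the Stat3 SH2 domain, mock-transfected, or left untransfected. After 24 h they received 100 μM compound or 0.05% DMSO for a further 24 h. Annexin V binding with flow cytometry gave percent apoptosis.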

NIH3T3 [7] = experiment: Reduction of Bcl-xL gene expression in v-Src transfected mouse NIH3T3 cells at 100 uM after 48 hrs; assay type: functional, cell-based
NIH3T3 [8] = experiment: Reduction of pTyr-705 Stat3 level in v-Src expressing mouse NIH3T3 cells at 100 uM after 24 hrs; assay type: functional, cell-based
MDA-MB-435 [9] = experiment: Growth inhibition of human MDA-MB-435 cells expressing v-Src at 100 uM after 4 days by trypan blue exclusion assay; assay type: functional, cell-based
MDA-MB-231 [10] = experiment: Reduction of survivin gene expression in human MDA-MB-231 cells at 100 uM after 48 hrs; assay type: functional, cell-based
MDA-MB-231 [11] = experiment: Growth inhibition of human […] at 100 uM after 4 days by trypan blue exclusion assay; assay type: functional, cell-based
NIH3T3 [12] = experiment: Inhibition of Stat3 activation in v-Src expressing mouse NIH3T3 cells at 100 uM; assay type: functional, cell-based; conditions: TDE = time-dependent effect
In short: (§2)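 Cells with constitutively active Stat3 were treated with compound or 0.05% DMSO (up to 24 h). Nuclear extracts were then assayed for Stat3 DNA binding by EMSA with 32P-labeled hSIE probe.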

MDA-MB-231 [13] = experiment: Antitumor activity against human MDA-MB-231 cells expressing active Stat3 xenografted in mouse at 5 mg/kg, iv for every 3 days for 2 weeks; assay type: functional, organism-based; parameters: dose 5 mg/kg
In short: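 Female athymic nude mice (six weeks old) received 5 × 10^6 MDA-MB-231 cells s.c. in the left flank in PBS. Once tumors reached 3 mm diameter (5–10 days), animals were stratified to equal mean tumor size and dosed i.v. at 5 mg/kg every 2 or 3 days for 2 weeks against vehicle. Tumors were measured every 2–3 days.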

MDA-MB-231 [14] = experiment: Induction of apoptosis in human MDA-MB-231 cells at 100 uM after 24 hrs; assay type: functional; in short: as §1
MDA-MB-468 [15] = experiment: Inhibition of Stat3 activation in human MDA-MB-468 cells at 100 uM after 24 hrs; assay type: functional, cell-based; in short: as §2
NIH3T3 [16] = experiment: Inhibition of Stat3-dependent pLucTKS3 luciferase […] induction in v-Src oncoprotein expressing mouse NIH3T3 cells co-transfected with pLucTKS3 at 100 uM after 24 hrs; assay type: functional, cell-based
In short: (§3)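 NIH 3T3 fibroblasts were cotransfected with a v-Src plasmid and either the Stat3-dependent pLucTKS3 or the Stat3-independent pLucSRE reporter. At 24 h post-transfection, cells got 100 μM compound or 0.05% DMSO for another 24 h. Luciferase was read in cytosolic extracts.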

NIH3T3 [17] = experiment: Reduction of survivin gene expression in v-Src transfected mouse NIH3T3 cells at 100 uM after 48 hrs; assay type: functional, cell-based
MDA-MB-231 [18] = experiment: Induction of apoptosis in Stat3 SH2 domain transfected human MDA-MB-231 cells at 100 uM after 24 hrs; assay type: functional, cell-based; in short: as §1
MDA-MB-231 [19] = experiment: Inhibition of Stat3 activation in human MDA-MB-231 cells at 100 uM after 24 hrs; assay type: functional, cell-based; in short: as §2
MDA-MB-231 [20] = experiment: Reduction of cyclin D1 gene expression in human MDA-MB-231 cells at 100 uM after 48 hrs; assay type: functional, cell-based
MDA-MB-231 [21] = experiment: Induction of apoptosis in Stat3C transfected human MDA-MB-231 cells at 100 uM after 24 hrs; assay type: functional, cell-based; in short: as §1
NIH3T3 [22] = experiment: Inhibition of v-Src mediated Stat3-independent pLucSRE luciferase […] induction in mouse NIH3T3 cells at 100 uM after 24 hrs; assay type: functional, cell-based; in short: as §3
NIH3T3 [23] = experiment: Growth inhibition of mouse NIH3T3 cells expressing v-Src at 100 uM for every 3 days by soft-agar colony-formation assay; assay type: functional, cell-based
In short: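 Soft-agar colony formation in six-well dishes. Compound in medium was added from 1 day after seeding and re-added every 3 days until large colonies appeared. Untreated wells served as control.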

NIH3T3 [24] = experiment: Reduction of cyclin D1 gene expression in v-Src transfected mouse NIH3T3 cells at 100 uM after 48 hrs; assay type: functional, cell-based
MDA-MB-435 [25] = experiment: Inhibition of Stat3 activation in human MDA-MB-435 cells at 100 uM after 24 hrs; assay type: functional, cell-based; in short: as §2
NIH3T3 [26] = experiment: Growth inhibition of mouse NIH3T3 cells expressing v-Src at 100 uM after 4 days by trypan blue exclusion assay; assay type: functional, cell-based

With `Cc1ccc(S(=O)(=O)OCC(=O)Nc2ccc(C(=O)O)c(O)c2)cc1` the Activity (MDA-MB-468 [1]) was “Active”, the Activity (MDA-MB-231 [2]) was “Active” and the Activity (MDA-MB-435 [3]) was “Active”. For the same compound, the Activity (MDA-MB-435 [4]) was “Toxic”, the Activity (MDA-MB-231 [5]) was “Active” and the Activity (MDA-MB-231 [6]) was 50%. For the same compound, the Activity (NIH3T3 [7]) was “Active”, the Activity (NIH3T3 [8]) was “Active” and the Activity (MDA-MB-435 [9]) was “Active”. For the same compound, the Activity (MDA-MB-231 [10]) was “Active”, the Activity (MDA-MB-231 [11]) was “Active” and the Activity (NIH3T3 [12]) was “tde”. The Activity (MDA-MB-231 [13]) was “Active”, the Activity (MDA-MB-231 [14]) was 50% and the Activity (MDA-MB-468 [15]) was “Active”. For the same compound, the Activity (NIH3T3 [16]) was “Dose-dependent effect”, the Activity (NIH3T3 [17]) was “Active” and the Activity (MDA-MB-231 [18]) was “Active”. For the same compound, the Activity (MDA-MB-231 [19]) was “Active”, the Activity (MDA-MB-231 [20]) was “Active” and the Activity (MDA-MB-231 [21]) was “Active”. For the same compound, the Activity (NIH3T3 [22]) was “inactive”, the Activity (NIH3T3 [23]) was “Active” and the Activity (NIH3T3 [24]) was “Active”. The Activity (MDA-MB-435 [25]) was “Active” and the Activity (NIH3T3 [26]) was “Active”.
